Screening results deposited in PubChem BioAssay by several laboratories.
Calb biofilm kill = kills Candida albicans biofilms; C. albicans biofilm + clotrimazole, Alamar Blue; inhibition, % at 6 µM; actives 0.14% (n = 85,000);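 active = inhibition above 20%; inactive = inhibition below 20%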;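 note: preformed 24 hr biofilms exposed to compound for 48 hr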
PostGolgi ctrl = growth of the yeast control strain, post-Golgi counter-screen; inhibition, % at 10 µM; actives 5% (n = 98,000); AID 738; efflux-deficient yeast background strain, growth absorbance A615, 16 h
FAK blocker = inhibitors of human focal adhesion kinase; Q05397; biochemical FAK kinase activity assay; inhibition, %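 (tested at 7 µM)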; actives 0.84% (n = 97,000); AID 727; in the data active = inhibition above about 19%
Target sequence (Q05397 whole entry, looked up): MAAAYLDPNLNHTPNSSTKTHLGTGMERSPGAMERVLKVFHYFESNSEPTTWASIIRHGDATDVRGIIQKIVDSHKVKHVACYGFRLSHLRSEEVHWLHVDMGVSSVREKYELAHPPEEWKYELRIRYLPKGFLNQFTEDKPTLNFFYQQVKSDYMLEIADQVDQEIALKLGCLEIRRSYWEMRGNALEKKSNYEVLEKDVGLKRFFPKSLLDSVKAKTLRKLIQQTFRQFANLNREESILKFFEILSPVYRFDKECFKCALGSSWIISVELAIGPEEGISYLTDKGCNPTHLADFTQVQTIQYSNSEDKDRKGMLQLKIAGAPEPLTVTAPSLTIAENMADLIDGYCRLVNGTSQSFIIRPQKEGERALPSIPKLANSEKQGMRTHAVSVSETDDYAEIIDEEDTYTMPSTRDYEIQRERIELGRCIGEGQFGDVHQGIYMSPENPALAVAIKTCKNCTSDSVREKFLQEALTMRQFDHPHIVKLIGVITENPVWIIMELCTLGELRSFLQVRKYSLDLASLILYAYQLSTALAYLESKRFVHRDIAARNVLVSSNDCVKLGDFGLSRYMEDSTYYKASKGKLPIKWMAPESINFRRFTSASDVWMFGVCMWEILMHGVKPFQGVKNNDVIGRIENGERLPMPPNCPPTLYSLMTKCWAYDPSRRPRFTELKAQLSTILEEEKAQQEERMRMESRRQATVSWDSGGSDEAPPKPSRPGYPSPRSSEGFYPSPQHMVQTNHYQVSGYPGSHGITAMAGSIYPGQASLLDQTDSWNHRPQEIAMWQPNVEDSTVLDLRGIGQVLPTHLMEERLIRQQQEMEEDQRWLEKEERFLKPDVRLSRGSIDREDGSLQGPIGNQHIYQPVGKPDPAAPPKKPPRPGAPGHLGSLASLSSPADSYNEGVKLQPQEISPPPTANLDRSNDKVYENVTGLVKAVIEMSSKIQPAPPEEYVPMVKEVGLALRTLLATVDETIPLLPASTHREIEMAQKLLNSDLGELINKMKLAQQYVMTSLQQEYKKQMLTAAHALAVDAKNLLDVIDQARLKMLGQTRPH
Ecoli tolC = blocks growth of E. coli BW25113 tolC mutant. OD615. growth inhibition, % at 10 µM (by protocol). actives 2.2% (n = 65,000);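 active = growth inhibition at or above a cutoff equal to the mean over every tested compound plus 3 SD, cut at about 60% in these data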;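 note: growth measured after 20 h incubation at 37 °C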
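Signal: optical density read at 615 nm; Assay system: E. coli ΔtolC::kan strain BW25113; Times: 20 h incubation with compound, 37 °C; Dosing: 10 µM final, single dose.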
PTK2B oligo ant = Pyk2 (human) oligomerization antagonism. Q14289. Q293 cells, Pyk2 FERM NanoBiT luminescence; hits give low values. z-score (the deposit names both 25 µM and 10 µM). actives 0.83% (n = 99,000). AID 1347419;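 active = Z-score of -3 or lower, scaled per plate to the spread of control and sample wells; inactive = z-score above -3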;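 note: negative z-score means lost luminescence so less FERM oligomerization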
PostGolgi yeast = growth inhibition of a yeast mutant, post-Golgi transport screen | post-Golgi transport phenotypic cell assay | inhibition, % at 10 µM | actives 0.9% (n = 98,000);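 note: yeast cells grown in 1536-well plates; yeast grown about 18 h at 30C before absorbance read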
Large screens that a line does not name were inactive. Rows were chosen to be rich in hits. Some 6.9% of all compounds tested hit in one or more screens of this group. Cut-off read from the data, not from the text of the source, unless noted: active = inhibition above about 30%; inactive = the rest.

COc1cc(OC)c(C2=NOC(C(=O)Nc3c(C)nn(CC(=O)N4CCCC4)c3C)C2)cc1Cl (centres undefined)	none
C(=N\Nc1nc2ccccc2s1)/c1cccs1	PostGolgi ctrl 31 (no result: Calb biofilm kill, Ecoli tolC)
CCc1nc(SCC(=O)N2CCN(c3ccccc3)CC2)c2oc3ccccc3c2n1	PostGolgi ctrl 33 (no result: Calb biofilm kill, Ecoli tolC)
COc1ccccc1NC(=O)CSc1nnnn1-c1ccc(C)cc1	none (no result: PostGolgi ctrl, Ecoli tolC, PostGolgi yeast)
O=C(NC1(C(F)(F)F)NC(=O)N(c2ccc(F)c(Cl)c2)C1=O)c1ccncc1 (centres undefined)	none (no result: Calb biofilm kill, Ecoli tolC)
O=C1CN(C(=O)c2ccccc2F)c2ccccc2N1	none
COc1ccc(NC(=O)c2ccccc2O)c(OC)c1	none (no result: Ecoli tolC)
O=c1nccc(NCc2ccco2)[nH]1	none (no result: FAK blocker)
CC1(C)CC2CC(C)(CN2C(=O)COc2cccc3ccccc23)C1 (centres undefined)	PostGolgi ctrl 46.5 (no result: Ecoli tolC)
Cc1ccc(Nc2ccccc2)cc1	none (no result: PostGolgi ctrl, Ecoli tolC, PostGolgi yeast)
COc1ccc(OC2C(=O)N(Cc3ccc(F)cc3)C2c2ccc(OC)c(OC)c2)cc1 (centres undefined)	PostGolgi ctrl 40 (no result: Calb biofilm kill, Ecoli tolC)
CCOc1ccc2nc(NC(=O)CN3CCC(n4nnc5cc(C(F)(F)F)ccc54)CC3)sc2c1	PostGolgi ctrl 35 (no result: Ecoli tolC)
CCOC(=O)C1CCCN(c2ncnc3c2cnn3-c2ccc(Cl)cc2)C1 (centres undefined)	Ecoli tolC 73.1
O=C(COc1ccccc1)Nc1cccc(-c2nnc(-c3ccccc3)o2)c1	none (no result: PostGolgi ctrl, FAK blocker, PostGolgi yeast)
CCOC(=O)c1oc2cc(O)ccc2c(=O)c1-c1ccccc1OC	none
CCOc1ccc(-c2nnc3ccc(SCc4ccc(C(=O)OC)o4)nn23)cc1	none
CC(C)(C)c1ccc(C(=O)CCCSC2=C(C#N)C(c3ccco3)C3=C(CCCC3=O)N2)cc1 (centres undefined)	Ecoli tolC 80
Fc1ccc(COc2ccc(/C=N/n3cnnc3)cc2)cc1	PostGolgi ctrl 34.9
CCOc1ccc2nc(NC(=O)CS(=O)(=O)c3ccccc3)sc2c1	PostGolgi ctrl 51
CCOCC(=O)Nc1nc2c(s1)C(=O)CC(C)(C)C2	none (no result: PTK2B oligo ant)
CCC1(C)Cc2ccccc2-c2nc3n(c(=O)c21)CCCCC3 (centres undefined)	Ecoli tolC 100 (no result: FAK blocker)
COCCN1CCc2c(C)nc3c(-c4ccc(OC)c(OC)c4)cnn3c21	none (no result: Calb biofilm kill, Ecoli tolC)
Cc1ccc(C(=O)CSC2=C(C#N)C(c3ccco3)C3=C(CCCC3=O)N2)cc1 (centres undefined)	none (no result: FAK blocker)
COCCCn1c2nc3ccccc3nc2c2c(=O)n(Cc3ccccc3Cl)cnc21	none (no result: PostGolgi ctrl, FAK blocker, PTK2B oligo ant, PostGolgi yeast)
O=C(Nc1cccc(Cl)c1)C1=Cc2cc(Cl)ccc2OC1	none (no result: Ecoli tolC)
COc1ccc(-c2c(C#N)c(N)nc3c2CCCCCC3)cc1OC	none (no result: Ecoli tolC)
COc1ccc(OC)c(N(CC(=O)Nc2ccc(NC(C)=O)cc2)S(C)(=O)=O)c1	PostGolgi ctrl 31
CCC(C)[C@H](NC(=O)NCc1ccccc1)C(=O)O (some centres undefined)	PostGolgi ctrl 45
COC(=O)C1C(=O)C2=C(CC1C)NC(C)=C(C(=O)OC(C)C)C2c1ccc(OC)c(O)c1 (centres undefined)	none
CN=C(Nc1cc(Cl)ccc1Cl)SC1CC(=O)N(c2ccc(C(=O)OC)cc2)C1=O (centres undefined)	PostGolgi ctrl 38 (no result: Calb biofilm kill, Ecoli tolC)
O=C1CC(c2ccccc2)Sc2ccccc2N1 (centres undefined)	none
CN1/C(=C/C(=O)C2CCC2)Sc2ccccc21	none
Cc1c(CCC(C)C)c(-n2ccnc2C)n2c(nc3ccccc32)c1C#N	none (no result: Ecoli tolC)
C/C(=N\NS(=O)(=O)c1ccc(Cl)c([N+](=O)[O-])c1)c1ccc(C)o1	none (no result: Ecoli tolC)
Cc1cccc(-n2c(=O)c3c(n4cnnc24)-c2ccccc2CC32CCCCC2)c1	PostGolgi ctrl 46 (no result: Calb biofilm kill, Ecoli tolC)
FC(F)(F)c1cc(-c2ccco2)nc(NCc2ccccc2)n1	none
Cc1oc(-c2ccccc2F)nc1CS(=O)(=O)CC(=O)N1CCOCC1	none (no result: FAK blocker, PTK2B oligo ant)
S=C(c1ccc(N2CCCC2)cc1)N1CCCCC1	none
Cc1ccccc1N1CCN(S(=O)(=O)c2ccccc2)CC1	PTK2B oligo ant -3.1 (no result: PostGolgi ctrl, Ecoli tolC, PostGolgi yeast)
O=C(Nc1ccccc1-c1ccccc1)c1ccc(Br)o1	PostGolgi ctrl 35 (no result: Ecoli tolC)
Cc1ccc(C)c(SCC(=O)Nc2nnc(-c3ccccc3)o2)c1	Ecoli tolC 99.5
CCCc1cc(-c2n[nH]c(=S)n2C(C)c2ccccc2)cs1 (centres undefined)	PostGolgi ctrl 42 (no result: Calb biofilm kill, Ecoli tolC)
O=C1CN(C(=O)c2ccc(Br)o2)C(c2ccc(F)cc2)c2cc(Cl)ccc2N1 (centres undefined)	PostGolgi ctrl 31
CC(=O)c1c(N2CCN(Cc3ccccc3)CC2)[nH]c(-c2ccccc2)nc1=S	none
O=C(Nc1ccc2c(c1)OCO2)C1CCCN(S(=O)(=O)Cc2ccccc2)C1 (centres undefined)	PostGolgi ctrl 42.2
FC(F)(F)c1nc(-c2cccs2)ncc1-c1nnnn1-c1ccc(Cl)cc1	PostGolgi ctrl 53, PTK2B oligo ant -3.1 (no result: Calb biofilm kill, Ecoli tolC)
CCOC(=O)C(C(=O)NCCCN1CCOCC1)C1CCCCC1 (centres undefined)	FAK blocker 19 (no result: PostGolgi ctrl, Ecoli tolC, PostGolgi yeast)
CCn1c2ccccc2c2cc(NC(=O)c3ccco3)ccc21	Ecoli tolC 87 (no result: FAK blocker)
c1ccc(-c2nc(NCC3CCCO3)c3ccccc3n2)nc1 (centres undefined)	none (no result: Calb biofilm kill)
Cc1noc(C)c1S(=O)(=O)Nc1ccc(C(=O)N2CCN(c3ccc(Cl)cc3)CC2)cc1	none (no result: Calb biofilm kill)
COc1cc(/C=N/N(C)c2ccccc2)cc(Cl)c1O	PostGolgi ctrl 48, PTK2B oligo ant -3 (no result: Ecoli tolC)
CC(=O)Nc1ccc(S(=O)(=O)Nc2c(C)nn(-c3ccccc3)c2C)cc1	none (no result: Ecoli tolC)
CCOC(=O)c1c(C)nc2sc(C(=O)Nc3ccccc3)c(N)c2c1-c1ccc(OC)cc1	none (no result: Calb biofilm kill, Ecoli tolC)
O=C(/C=C/c1cccs1)c1ccc(Br)cc1	none (no result: Calb biofilm kill, Ecoli tolC)
c1ccc(-c2nc(N3CCN(c4ccccc4)CC3)nc(-n3ccnc3)n2)cc1	PostGolgi ctrl 54
CCOc1cc(/C=N/NC(=O)c2cc(C)[nH]n2)ccc1OC(=O)c1ccc([N+](=O)[O-])cc1	none (no result: Calb biofilm kill, Ecoli tolC, PTK2B oligo ant)
Cc1nc(NC(=O)c2ccccc2)sc1-c1csc(Nc2ccc(Cl)cc2)n1	none (no result: Calb biofilm kill, Ecoli tolC, PTK2B oligo ant)
Cc1c(C(=O)NCc2cccnc2)oc2ccc(S(=O)(=O)N3CCCC(C)C3)cc12 (centres undefined)	PostGolgi ctrl 33 (no result: FAK blocker)
O=S(=O)(Nc1ccc(O)c(Sc2nc3ccccc3s2)c1)c1ccc(Cl)cc1	PostGolgi yeast 36.6 (no result: Calb biofilm kill, Ecoli tolC)
C=CCc1ccccc1OCC(O)CNC (centres undefined)	none
CC1=NN(C(=O)c2ccc(Br)cc2)C(O)(C(F)(F)OC(F)(F)F)C1 (centres undefined)	none (no result: Calb biofilm kill, Ecoli tolC)
O=C1c2ccccc2-c2onc3ccc(NCc4ccco4)c1c23	PostGolgi ctrl 34 (no result: FAK blocker)
O=C(NCc1ccco1)C(c1cccs1)N(C(=O)Cc1cccs1)c1ccccc1 (centres undefined)	PostGolgi yeast 37.6
Fc1ccc(CNc2nc(-c3ccco3)cc(C(F)(F)F)n2)cc1	Ecoli tolC 61.9 (no result: Calb biofilm kill)
CC(=O)c1c(O)cc(C)n(Nc2nc(C)cc(C)n2)c1=O	Ecoli tolC 73
